In ChEMBL document CHEMBL4145456, “Synthesis and biological evaluation of novel 2-arylvinyl-substituted naphtho[2,3-d]imidazolium halide derivatives as potent antitumor agents” (Eur J Med Chem, 2018):
Activity calls are given as the source filed them. The rule behind the calls is not given here.

What was measured:
A-375 [1] = experiment: Antiproliferative activity against human A375 cells after 48 hrs by CellTiter 96 aqueous one solution assay; format: functional, cell-based; conditions: A-375, 48 h
In short: (§1)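 Cells in 10% FBS medium with penicillin/streptomycin at 37°C, 5% CO2, seeded at 3000-10000 per well and precultured 1 day. DMSO stocks (10 mM) were diluted to a 10 µM top working solution, then serially diluted 3-fold in medium. Exposure was 48 h. Read-out was MTS tetrazolium-to-formazan absorbance at 492 nm. IC50 came from a three-parameter logistic fit, mean of three independent experiments.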

HeLa = experiment: Antiproliferative activity against human HeLa cells after 48 hrs by CellTiter 96 aqueous one solution assay; format: functional, cell-based; in short: as §1
PC-3 [2] = experiment: Antiproliferative activity against human PC3 cells after 48 hrs by CellTiter 96 aqueous one solution assay; format: functional, cell-based; conditions: PC-3, 48 h; in short: as §1
Homo sapiens [3] = organism: Homo sapiens; experiment: Induction of microtubule disruption in human A375 cells assessed as cell detachment at 70 nM after 24 hrs by FITC/DAPI staining-based fluorescence assay
In short: (§2)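 A375 cells grown in 96-well plates, 8×10^3 cells/well, exposed to DMSO vehicle or compound for 24 h at 37°C. Cells were washed, then fixed, blocked and permeabilized. They were stained overnight with monoclonal α-tubulin primary antibody, then 3 h with FITC-labelled secondary; nuclei counterstained with DAPI. Imaged on an automated imaging system at 200×. Paclitaxel served as positive control.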

Homo sapiens [4] = organism: Homo sapiens; experiment: Induction of microtubule disruption in human A375 cells assessed as appearance of rounded cell at 70 nM after 24 hrs by FITC/DAPI staining-based fluorescence assay
In short: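 A375 cells at 8×10^3 per well were treated for 24 h at 37°C, then washed, fixed, blocked and permeabilized. They were stained with anti-α-tubulin overnight and a FITC secondary for 3 h, and nuclei were counterstained with DAPI. Automated imaging was at 200×, and rounded cells were scored from morphology.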

Homo sapiens [5] = organism: Homo sapiens; experiment: Induction of microtubule disruption in human A375 cells assessed as cell shrunk with improper microtubule bundling at 70 nM after 24 hrs by FITC/DAPI staining-based fluorescence assay; in short: as §2
Ehrlich = experiment: Antitumor activity against mouse EAC cells implanted in ICR mouse assessed as tumor growth inhibition at 30 mg/kg, ip qd dosed for 10 consecutive days relative to control; conditions: read-out: TGI
Mus musculus [6] = experiment: Toxicity in ICR mouse implanted with EAC cells assessed as decrease in thymus index at 0.06 to 0.6 mg/kg, ip qd dosed for 10 consecutive days; format: organism-based; conditions: in vivo
In short: (§3)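 Adult male ICR mice, 6 weeks, 20-25 g, n=7 per group. Given 5×10^6 EAC cells s.c. in the right thigh; cells came from intraperitoneal passage in donor mice. From day 1, dosed i.p. daily for 10 d (0.1 mL/10 g) in saline with 4% DMA and 2% Solutol HS15; vehicle controls included. Spleen and thymus weighed at sacrifice; organ index is organ weight/body weight.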

Mus musculus [7] = experiment: Toxicity in ICR mouse implanted with EAC cells assessed as decrease in spleen index at 0.06 to 0.6 mg/kg, ip qd dosed for 10 consecutive days; format: organism-based; conditions: in vivo; in short: as §3
A-375 [8] = experiment: Induction of apoptosis in human A375 cells after 24 hrs by Annexin V/propidium iodide staining-based FACS analysis; format: functional, cell-based
PC-3 [9] = experiment: Induction of apoptosis in human PC3 cells assessed as viable cells at 100 nM after 24 hrs by Annexin V/propidium iodide staining-based FACS analysis (reference value: 97.0%); format: functional; conditions: PC-3, 24 h, read-out: Activity
A-375 [10] = experiment: Induction of apoptosis in human A375 cells assessed as decrease in Bcl-2 expression at 10 to 1000 nM after 48 hrs by Western blot analysis; format: functional, cell-based
In short: (§4)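 A375 cells at 1×10^5 per well were treated for 48 h and lysed in RIPA buffer. Equal protein was run on 12% SDS-PAGE and transferred to PVDF, which was blocked in 5% milk/PBS for 1 h at room temperature. Primary antibodies (survivin, caspase-3, Bcl-2, PARP, p-ERK, total ERK, GAPDH) were used at 1:1000. GAPDH served as loading control.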

PC-3 [11] = experiment: Induction of apoptosis in human PC3 cells assessed as viable cells at 1 nM after 24 hrs by Annexin V/propidium iodide staining-based FACS analysis (reference value: 97.0%); format: functional; conditions: PC-3, 24 h, read-out: Activity
A-375 [12] = experiment: Induction of apoptosis in human A375 cells assessed as viable cells at 100 nM after 24 hrs by Annexin V/propidium iodide staining-based FACS analysis (reference value: 92.2%); format: functional; conditions: A-375, 24 h, read-out: Activity
PC-3 [13] = experiment: Induction of apoptosis in human PC3 cells assessed as viable cells at 10 nM after 24 hrs by Annexin V/propidium iodide staining-based FACS analysis (reference value: 97.0%); format: functional; conditions: PC-3, 24 h, read-out: Activity
A-375 [14] = experiment: Induction of apoptosis in human A375 cells assessed as decrease in survivin expression at 10 to 1000 nM after 48 hrs by Western blot analysis; format: functional, cell-based; in short: as §4
A-375 [15] = experiment: Induction of apoptosis in human A375 cells assessed as increase in procaspase-3 cleavage at 10 to 1000 nM after 48 hrs by Western blot analysis; format: functional, cell-based; in short: as §4
A-375 [16] = experiment: Induction of apoptosis in human A375 cells assessed as viable cells at 1000 nM after 24 hrs by Annexin V/propidium iodide staining-based FACS analysis (reference value: 92.2%); format: functional; conditions: A-375, 24 h, read-out: Activity
A-375 [17] = experiment: Induction of apoptosis in human A375 cells assessed as viable cells at 10 nM after 24 hrs by Annexin V/propidium iodide staining-based FACS analysis (reference value: 92.2%); format: functional; conditions: A-375, 24 h, read-out: Activity

Row | IC50 (A-375 [1]) | IC50 (HeLa) | IC50 (PC-3 [2]) | SMILES | further results
1 | 26 µM | > 30 µM | 0.143 µM | CC[n+]1c2c(n(C3CC3)c1/C=C/c1cc(OC)c(OC)c(OC)c1)C(=O)c1ccccc1C2=O | –
2 | 0.891 µM | 2.05 µM | 0.052 µM | CC[n+]1c2c(n(C3CC3)c1/C=C/c1c[nH]c3ccccc13)C(=O)c1ccccc1C2=O | –
3 | 1.31 µM | 6.54 µM | 0.038 µM | CC[n+]1c2c(n(C3CC3)c1/C=C/c1ccccc1)C(=O)c1ccccc1C2=O | –
4 | 0.553 µM | 6.12 µM | 0.071 µM | CC[n+]1c2c(n(C(C)C)c1/C=C/c1c[nH]c3ccccc13)C(=O)c1ccccc1C2=O | –
5 | 8 µM | 13.5 µM | 0.066 µM | CC[n+]1c2c(n(C3CC3)c1/C=C/c1ccc(OC)c(OC)c1)C(=O)c1ccccc1C2=O | –
6 | 13.9 µM | 18.5 µM | 0.038 µM | CC[n+]1c2c(n(C3CC3)c1/C=C/c1ccc(O)c(OC)c1)C(=O)c1ccccc1C2=O | –
7 | 5.36 µM | 11.3 µM | 0.028 µM | CC[n+]1c2c(n(C3CC3)c1/C=C/c1cccc([N+](=O)[O-])c1)C(=O)c1ccccc1C2=O | –

The next lines start with the molecule.

Row | SMILES | IC50 (A-375 [1]) | IC50 (HeLa) | IC50 (PC-3 [2]) | further results
8 | CC(=O)O[C@H]1C(=O)[C@@]2(C)[C@H]([C@H](OC(=O)c3ccccc3)[C@]3(O)C[C@H](OC(=O)[C@H](O)[C@@H](NC(=O)c4ccccc4)c4ccccc4)C(C)=C1C3(C)C)[C@]1(OC(C)=O)CO[C@@H]1C[C@@H]2O | – | – | – | Activity (Homo sapiens [3]): Active; Activity (Homo sapiens [4]): Active; Activity (Homo sapiens [5]): Active
9 | COCC[n+]1c2c(n(Cc3ccccc3)c1/C=C/c1ccc(O)c(OC)c1)C(=O)c1ccccc1C2=O | 0.536 µM | 1.13 µM | 0.022 µM | –
10 | CC[n+]1c2c(n(C(C)C)c1/C=C/c1ccc(O)cc1)C(=O)c1ccccc1C2=O | 5.58 µM | > 30 µM | 0.072 µM | –
11 | CC[n+]1c2c(n(C(C)C)c1/C=C/c1ccc([N+](=O)[O-])cc1)C(=O)c1ccccc1C2=O | 1.43 µM | 9.93 µM | 0.039 µM | –
12 | O=P1(N(CCCl)CCCl)NCCCO1 (stereo not drawn) [CYCLOPHOSPHAMIDE ANHYDROUS] | – | – | – | inhibition in vivo at 30 mg/kg (Ehrlich): 48.9%
13 | COCC[n+]1c2c(n(Cc3ccccc3)c1/C=C/c1c[nH]c3ccccc13)C(=O)c1ccccc1C2=O.[Br-] | – | – | – | Activity (Mus musculus [6]): Non-Toxic; Activity (Mus musculus [7]): Non-Toxic
14 | COCC[n+]1c2c(n(Cc3cccc(OC)c3)c1/C=C/c1cccc(O)c1)C(=O)c1ccccc1C2=O | 1.12 µM | 7.33 µM | 0.222 µM | –
15 | CC[n+]1c2c(n(C(C)C)c1/C=C/c1ccc(C)cc1)C(=O)c1ccccc1C2=O | 1.07 µM | 1.12 µM | 0.022 µM | Activity (A-375 [8]): Dose-dependent effect; viability at 0.1 µM (PC-3 [9]): 75.6%; Activity (A-375 [10]): Active; viability at 0.001 µM (PC-3 [11]): 98%; viability at 0.1 µM (A-375 [12]): 82.2%; viability at 0.01 µM (PC-3 [13]): 96.5%; Activity (A-375 [14]): Active; Activity (A-375 [15]): Active; viability at 1 µM (A-375 [16]): 65.7%; viability at 0.01 µM (A-375 [17]): 88.3%
16 | CC[n+]1c2c(n(C(C)C)c1/C=C/c1cccc(O)c1)C(=O)c1ccccc1C2=O | 2.94 µM | 13 µM | 0.14 µM | –
17 | COCC[n+]1c2c(n(Cc3ccccc3)c1C)C(=O)c1ccccc1C2=O | 1.14 µM | 10 µM | 0.073 µM | –
18 | COCC[n+]1c2c(n(Cc3ccccc3)c1/C=C/C=C/c1ccccc1)C(=O)c1ccccc1C2=O | 0.551 µM | 1.28 µM | 0.212 µM | –
19 | CC[n+]1c2c(n(C(C)C)c1/C=C/c1ccc(O)c(OC)c1)C(=O)c1ccccc1C2=O | 6.58 µM | > 30 µM | 0.09 µM | –
20 | COCC[n+]1c2c(n(Cc3ccccc3)c1/C=C/c1cccc(O)c1)C(=O)c1ccccc1C2=O | 0.791 µM | 4.86 µM | 0.1 µM | –
21 | COCC[n+]1c2c(n(Cc3cccc(OC)c3)c1/C=C/c1cc(OC)c(OC)c(OC)c1)C(=O)c1ccccc1C2=O | 1 µM | 7.5 µM | 0.291 µM | –
22 | COCC[n+]1c2c(n(Cc3cccc(OC)c3)c1/C=C/c1c[nH]c3ccccc13)C(=O)c1ccccc1C2=O | 0.353 µM | 1.37 µM | 0.215 µM | –
